# Compound activity as filed in PubChem.
# Shown are actives, neighbours in structure and some others; about 3.8% of the full set was active somewhere.
# FN deposition inh – inhibitors of fibronectin matrix deposition, primary screen, AH1F cells, Alexa488-fibronectin fluorescence, plate reader; AH1F fibroblasts, overnight; inhibition, % at 12.6 µM; 350,000 tested, 0.086% active; AID 743247, 2014;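 active means mean inhibition across replicates of 30% or more, regardless of how many single replicates reach that level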;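 further: positive control wells lacked labelled fibronectin entirely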
#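 Material: AH1F fibroblasts assembling fluorescent fibronectin matrix; amount: 10000 AH1F cells/well; medium: DMEM, 2% serum; reagent: Alexa488-fibronectin, 24 nM final in well; dosing: single compound dose, delivered by pin transfer; incubation: 1 h adhesion, overnight exposure; detection: fluorescence after three HBSS washes, excitation 485 nm, emission 525 nm; measure: fibronectin deposition inhibition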
# FGF22 binding – binders of human FGF22 protein, primary screen, FGF22 synaptogenesis inhibitor project, biophysical, thermal shift, single point | recombinant FGF22 thermal shift, SYPRO orange fluorescence; percent of sucrose octasulfate shift, DMSO zero | activity (Tm shift, normalised), % at 9.99 µM | 340,000 tested, 1.5% active | AID 651658, 2012;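 active means mean Tm shift, scaled 0 neutral to 100 positive control, at about 1.3% or above, every replicate too, limit read from the data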
# Target sequence (Q9HCT0 whole entry, looked up): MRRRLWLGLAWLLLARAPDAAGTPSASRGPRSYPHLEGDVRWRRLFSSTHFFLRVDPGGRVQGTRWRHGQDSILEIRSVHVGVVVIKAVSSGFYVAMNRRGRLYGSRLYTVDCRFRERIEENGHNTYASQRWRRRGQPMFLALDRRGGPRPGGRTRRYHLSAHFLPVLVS
# Xi reactivation – activators of inactive X chromosome reactivation, primary screen, imaging, XiGFP fibroblasts, GFP high-content imaging, set 2; XiGFP mouse fibroblasts, % GFP-positive cells imaging, 3 d; cells co-treated with 5-aza-dC sensitizer; scaled so ellipticine positive control = 100%; activation, % at 7.58 µM; 360,000 tested, 0.055% active;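 active means mean normalized replicate activation at least 10% and every replicate at or above 10%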;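 further: 0% = median of on-plate neutral control wells and 100% = ellipticine 6 µM median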
#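 Material: XiGFP fibroblasts, SV40-immortalized; Buffer or medium: DMEM containing 5-aza-dC; Compound dosing: single point; Times: 3 days compound exposure.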
# ARNT-TACC3 inh – disruptors of ARNT/TACC3 protein interaction, primary screen, biochemical, AlphaScreen, single concentration | AlphaScreen His-ARNT PAS-B/GST-TACC3 binding, luminescence; TACC3 fragment carries E629A point mutation | inhibition, % at 9.99 µM | 390,000 tested, 0.66% active;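 active means mean inhibition of replicates at least 50% and at least half of replicates each reaching 50%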;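 further: 0% = complete ARNT plus TACC3 wells and 100% = ARNT alone without TACC3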
# SIRT5 inh – SIRT5 desuccinylase inhibitors, primary screen, biochemical, fluorescence imaging, single point, set 5 | NAD-dependent protein deacylase sirtuin-5, mitochondrial (Homo sapiens), Q9NXA8 | Purified SirT5, succinyl-peptide AMC, trypsin-coupled fluorescence | inhibition, % at 15 µM | 330,000 tested, 1.1% active | AID 652115, 2013; in the data active means inhibition above about 15%
# Target sequence (Q9NXA8 whole entry, looked up): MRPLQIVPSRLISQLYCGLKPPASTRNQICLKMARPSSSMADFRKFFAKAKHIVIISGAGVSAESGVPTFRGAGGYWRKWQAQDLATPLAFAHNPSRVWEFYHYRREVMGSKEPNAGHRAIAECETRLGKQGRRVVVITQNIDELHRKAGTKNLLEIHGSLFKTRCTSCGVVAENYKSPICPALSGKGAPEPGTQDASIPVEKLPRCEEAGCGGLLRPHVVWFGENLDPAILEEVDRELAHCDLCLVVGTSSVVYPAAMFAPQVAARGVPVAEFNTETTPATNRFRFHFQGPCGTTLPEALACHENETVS
# DENV2 CPE – inhibitors of DENV2 cytopathic effect, primary screen, cell-based, plate reader, single concentration. DENV2-infected cells, cytopathic effect rescue. CPE inhibition, % at 9.99 µM. 350,000 tested, 1.7% active. AID 651640, 2012; in the data active means CPE inhibition above about 20%, passing the limit was not always enough; tested in BHK-21 cells;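 further: 0% = median of neutral control wells and 100% = median of positive control wells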
# * hit, by the source's call; . = no result given.
SMILES,FN deposition inh,FGF22 binding,Xi reactivation,ARNT-TACC3 inh,SIRT5 inh,DENV2 CPE
C[C@@H]1CCCCO[C@@H](CN(C)Cc2ccc(C(=O)O)cc2)[C@H](C)CN([C@H](C)CO)C(=O)c2cc(NS(C)(=O)=O)ccc2O1,.,0.4,-0.1,-7.9,-1.5,-7.5
CC(C)[C@@H](CO)NC(=O)[C@H]1[C@@H](c2ccccc2)N(c2ccccc2)O[C@@H]1C,.,-0.2,.,.,0.4,-2.1
CN(C)C(=O)c1cccc(-c2ccccc2[C@H]2[C@@H](C#N)N(C(=O)C3CC3)[C@H]2CO)c1,-12.4,-0.1,0.1,.,0.2,42.9*
CNC(=O)C[C@H]1CC[C@@H]2[C@H](COc3ccc(NC(=O)Nc4ccccc4)cc3C(=O)N2C)O1,-8.4,-0.1,0.4,-11.9,5.3,0.5
CSc1ncccc1C(=O)OCC(=O)NCc1ccc2c(c1)OCO2,-3.4,43.2*,-0.1,-4.4,-0.7,-8.2
C[C@H](CO)N1C[C@H](C)[C@H](CN(C)C(=O)Cc2ccncc2)Oc2ncc(C#CC3(O)CCCC3)cc2C1=O,.,-0.2,0.8,0.4,-2.2,-1.3
Cc1[nH]n(-c2ccc(Br)cc2)c(=O)c1/C=N/NC(=O)c1ccccc1,-3.0,-0.2,0.1,27.4,-0.7,19.4
Cc1cccc(C(=O)Nc2cccc(C(=O)N/N=C/c3ccccn3)c2)c1,-3.1,-0.2,0.2,71.4*,3.3,-1.1
CC1(C)SC(=S)N(/N=C/c2ccccc2O)C1N(O)C(=O)Nc1ccccc1 (configuration not stated),8.1,-0.6,-0.1,48.5*,0.7,0.7
O=C(NCc1ccccn1)c1ccc(N2CCCC2)c([N+](=O)[O-])c1,0.8,43.2*,0.1,.,-0.1,.
Cc1[nH]n(-c2ccccc2)c(=O)c1/C=N/Nc1nncc(-c2ccccc2)n1,.,0.3,.,66.3*,-0.3,.
Cn1ccc2c(-c3ccc(C(C)(C)C)cc3)cc3c(c21)C1CCC3C1 (configuration not stated),-9.4,0.0,0.0,.,.,20.9*
CC1=C2[C@@H](c3ccccc3)OB(O)C[C@@H]2[C@@H]2C(=O)N(Cc3ccccc3)C(=O)[C@@H]2C1,.,-0.2,.,.,-3.0,-6.5
O=S(=O)(c1ccc(-c2ccccc2)cc1)N1[C@@H]2CNC[C@H]1C2c1ccc(-c2ccccc2)cc1 (some centres not stated),-9.5,.,0.1,.,.,.
CN(C)/C=N/c1nc2ncc(-c3ccc(Cl)cc3)c(/N=C/N(C)C)n2n1,-9.7,43.1*,0.0,-6.5,-0.7,12.8
COC(=O)c1ccc(CNC(=O)COC(=O)CNS(=O)(=O)c2ccc(C)cc2)cc1,0.0,-0.1,0.3,.,.,11.6
CCCN(CCC)CCCNC(=O)c1cc2c(=O)[nH]c3ccccc3c2n1C,2.0,0.1,0.1,-19.3,-2.6,28.6*
O=C(NNS(=O)(=O)c1ccc(Br)cc1)c1sccc1-n1cccc1,3.9,43.6*,0.0,-2.5,1.7,5.0
Cc1noc(C)c1S(=O)(=O)Nc1ccc2c(c1)C(=O)N([C@@H](C)CO)C[C@@H](C)[C@@H](CN(C)Cc1ccc(Cl)c(Cl)c1)OCCCC[C@@H](C)O2,.,-0.9,0.0,-0.7,17.0*,-5.7
CC(C)NC(=O)Nc1cccc2c1O[C@H](CN(C)Cc1ccc(Cl)c(Cl)c1)[C@H](C)CN([C@H](C)CO)C2=O,.,0.2,0.1,10.5,-1.3,15.5
Cc1nn(CC(=O)NCCCN2CCC(Cc3ccccc3)CC2)c(=O)c2cc(-c3ccccc3)nn12,-7.7,-0.2,0.0,6.4,25.1*,11.8
CN(C)CC(=O)N1[C@H](C#N)[C@H](c2ccccc2-c2ccccc2F)[C@@H]1CO,3.9,.,0.0,.,-1.8,12.2
Cc1ccc(S(=O)(=O)N(C)C[C@H]2Oc3ccc(NC(=O)Nc4cccc5ccccc45)cc3CC(=O)N([C@@H](C)CO)C[C@H]2C)cc1,19.6,0.2,0.0,9.6,19.3*,-2.1
COc1ccc(-[n+]2c(C)cc(/C=C3\Sc4ccccc4N3C)cc2C)cc1,-19.6,0.1,178.6*,.,25.8*,6.7
COc1ccc2c(c1)CC/C(=C/c1ccccn1)C2=O,-3.0,0.1,0.1,0.1,1.1,-1.5
SMILES,FN deposition inh,FGF22 binding,Xi reactivation,ARNT-TACC3 inh,SIRT5 inh,DENV2 CPE
O=C(NCC1CCCO1)c1ccc2c(=O)n(CC3CCCO3)c(=S)[nH]c2c1 (configuration not stated),-2.2,.,.,20.8,.,.
COc1ccc(/C=N/Nc2nnc(C)n2N)cc1OC,-0.9,0.0,-0.1,54.3*,-5.1,1.6
O=C(N/N=C/c1ccccn1)c1cc(-c2ccncc2)nc2ccccc12,15.5,.,0.3,68.2*,.,.
O=C(NCCS(=O)(=O)NCc1ccc(F)cc1)c1ccc2c(c1)OCO2,3.7,-0.1,-0.1,-3.1,-1.6,74.9*
O=C(CSc1ccc(F)cc1)N1CCN(S(=O)(=O)c2ccccc2)CC1,9.3,43.5*,0.0,-1.6,1.8,-8.4
C[C@H](CO)N1C[C@H](C)[C@H](CN(C)S(=O)(=O)c2cn(C)cn2)Oc2ncc(C3=CCCC3)cc2C1=O,1.2,0.0,-0.1,-3.2,-5.4,0.9
CCN(C[C@H]1[C@H](c2ccccc2)[C@@H](CO)N1CC1CC1)C(=O)c1ccccn1,.,-0.2,0.0,8.1,0.3,21.0*
COC(=O)C1=C(C)N(Cc2cccc(C(F)(F)F)c2)C(=NCC2CC2)NC1c1cccc(C(F)(F)F)c1 (configuration not stated),3.8,41.5,-0.1,.,.,-11.5
C[C@@H]1CCCCO[C@H](CN(C)S(=O)(=O)c2cccs2)[C@H](C)CN([C@@H](C)CO)C(=O)c2cc(N(C)C)ccc2O1,.,-1.1,3.9,21.2,-5.9,-7.1
CCOC(=O)N1CCC(NCCNC(=O)c2ccco2)CC1,-3.0,44.0*,0.0,-0.5,-2.0,0.7
CC(C)NC(=O)Nc1ccc2c(c1)C(=O)N(C)[C@@H]1CC[C@@H](CC(=O)NC3CCCCC3)O[C@@H]1CO2,-0.3,0.2,0.0,-1.5,.,-4.1
CCN(CC)CC#CCC(O)(c1ccccc1)C1CCCC1 (configuration not stated),.,0.3,.,22.8,18.3*,-3.8
COc1cc(O)c2c(c1)oc(=O)c1c3cc(O)c(O)cc3oc21,.,0.2,.,.,23.1*,-1.4
O=C(CCc1nnc(Cc2c[nH]c3ccccc23)o1)NCCC1CCCCO1 (configuration not stated),-1.7,0.2,0.3,.,.,54.2*
COc1cc2[nH]c(=S)nc(NCCC(C)C)c2cc1OC,8.7,0.1,0.2,64.1*,1.0,3.3
CCCCN(CCCC)S(=O)(=O)c1c(C)[nH]c(=O)[nH]c1=O,3.2,0.3,0.2,-4.6,22.0*,-1.6
CCCN1C[C@H](C)[C@H](OC)CN(C)C(=O)c2ccc(NC(=O)Nc3cccc(F)c3)cc2OC[C@@H]1C,-3.1,-0.1,0.0,-4.6,1.7,0.5
